# Results of several laboratories.
# Target: Calcium/calmodulin-dependent protein kinase type 1 (CAMK1, Homo sapiens, UniProt Q14012)
SMILES,assay,conditions,measurement,result
C#Cc1n[nH]c2c(-c3cn([C@@H](C)c4ccccc4)c(=O)[nH]c3=O)cc(F)cc12,"enzyme activity, inhibitor",0.1 µM,inhibition,14.4%
O=c1[nH]c2ccccc2n1C1CCN(Cc2ccc(-c3[nH]c4cc5ncnc5cc4nc3-c3ccccc3)cc2)CC1,cell-free assay,0.5 µM,remaining signal,95.1%
Cc1nn(C)cc1-c1nc2c(N3CCN(Cc4ccc(Cl)cc4)CC3)c(Cl)cnc2[nH]1,"binding, competition with immobilised ligand",1 µM,remaining binding,100%
Cn1cncc1[C@@](O)(COc1ccc(C#N)cc1-c1ccc(OC(F)(F)F)cc1)c1ccc(C#N)cc1,"cell-free assay, competition with immobilised ligand",1 µM,remaining binding,100%
COc1ncccc1-c1cnn2ccc(N3CCN(C(=O)OC(C)C)CC3)nc12,"binding, competition with immobilised ligand",1 µM,remaining binding,100%
N#CC1(c2ccccn2)CCN(Cc2cc(C(=O)O)c(=O)n3ccccc23)CC1,"cell-free assay, competition with immobilised ligand",1 µM,remaining binding,76%
COc1cc(Nc2ncc(F)c(Nc3ccc4c(n3)NC(=O)C(C)(C)O4)n2)cc(OC)c1OC,"binding, competition with immobilised ligand",10 µM,inhibition,97%
C#Cc1n[nH]c2c(-c3cn(C(C)c4ccccn4)c(=O)[nH]c3=O)cc(F)cc12 (stereo not shown),"enzyme activity, inhibitor",1 µM,inhibition,-18.7%
CC(C)(C)c1cc(C=C(C#N)C#N)cc(Br)c1O,"enzyme activity, inhibitor",0.5 µM,remaining activity,97.5%
Cn1cc(-c2cc(F)cc(N3CCn4c(cc5c4CCCC5)C3=O)c2CO)cc(Nc2ccc(N3CCN(C4COC4)CC3)cn2)c1=O,"enzyme activity, inhibitor",0.1 µM,inhibition,0%
